For 2 molecules, GI50, IC50 and inhibition results are on record in ChEMBL document CHEMBL4024792, “(N-Hydroxycarbonylbenylamino)quinolines as Selective Histone Deacetylase 6 Inhibitors Suppress Growth of Multiple Myeloma in Vitro and in Vivo” (J Med Chem, 2018).

As a reminder, the GI50 is the concentration giving 50% growth inhibition. Read a high GI50 as lower sensitivity of the cells. In general, IC50 refers to the concentration that inhibits the measured activity by half.

In one assay the test system is RPMI-8226. The assay can be described thus: Antiproliferative activity against human RPMI8226 cells after 48 hrs by SRB assay. The assay is classed as functional. The conditions noted are these: RPMI-8226, 48 h. Put shortly: (§1)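 Cells were exposed to test compounds at the indicated concentrations for 48 h. They were then fixed with 10% trichloroacetic acid, stained 30 min with 0.4% SRB in 1% AcOH, and washed with 1% AcOH. Bound dye was solubilized in 10 mM Tris base and OD read at 510 nm. Lines cultured in RPMI 1640 with 20% FBS and penicillin/streptomycin, 37°C, 5% CO2.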

A further assay deals with Histone deacetylase 1 (Homo sapiens, UniProt Q13547). In words: Inhibition of full length recombinant human C-terminal FLAG/His-tagged HDAC1 expressed in baculovirus infected sf21 cells using RHK-K(Ac)-AMC as substrate after 60 mins by fluorescence assay.
Chain of Histone deacetylase 1 (Q13547 whole entry): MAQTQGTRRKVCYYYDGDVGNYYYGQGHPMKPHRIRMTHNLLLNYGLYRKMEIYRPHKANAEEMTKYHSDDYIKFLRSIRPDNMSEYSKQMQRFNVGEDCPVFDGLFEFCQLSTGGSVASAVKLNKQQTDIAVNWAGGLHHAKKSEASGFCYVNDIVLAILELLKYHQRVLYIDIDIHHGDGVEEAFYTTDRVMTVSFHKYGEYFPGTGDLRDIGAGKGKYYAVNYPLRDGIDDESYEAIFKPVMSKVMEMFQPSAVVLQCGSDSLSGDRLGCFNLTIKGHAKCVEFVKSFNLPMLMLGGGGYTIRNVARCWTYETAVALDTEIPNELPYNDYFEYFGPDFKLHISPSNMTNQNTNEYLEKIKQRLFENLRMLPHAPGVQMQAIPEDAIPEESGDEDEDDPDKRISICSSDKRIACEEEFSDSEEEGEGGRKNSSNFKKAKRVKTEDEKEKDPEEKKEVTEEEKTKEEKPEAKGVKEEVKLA
The target in a further assay is T1, Histone deacetylase 8 (Homo sapiens, UniProt Q9BY41).
T1 sequence (Q9BY41 whole entry): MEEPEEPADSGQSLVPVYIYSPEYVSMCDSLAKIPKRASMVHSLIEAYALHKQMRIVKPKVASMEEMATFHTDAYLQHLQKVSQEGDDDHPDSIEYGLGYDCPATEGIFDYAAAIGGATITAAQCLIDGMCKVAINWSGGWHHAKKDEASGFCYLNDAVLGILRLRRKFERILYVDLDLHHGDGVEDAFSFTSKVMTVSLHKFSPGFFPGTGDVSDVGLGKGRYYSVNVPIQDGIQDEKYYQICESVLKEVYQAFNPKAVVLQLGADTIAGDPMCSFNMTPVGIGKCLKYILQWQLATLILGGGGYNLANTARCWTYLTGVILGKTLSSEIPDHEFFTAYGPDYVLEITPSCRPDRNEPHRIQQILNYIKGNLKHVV
In words: Inhibition of recombinant human C-terminal His-tagged/N-terminal Strep2-tagged HDAC8 (1 to 377 residues) expressed in insect cells using RHK-K(Ac)-AMC as substrate after 60 mins by fluorescence assay.

Assay [1] concerns the target T2, Protein deacetylase HDAC6 (Homo sapiens) (UniProt Q9UBN7).
T2 sequence (whole entry): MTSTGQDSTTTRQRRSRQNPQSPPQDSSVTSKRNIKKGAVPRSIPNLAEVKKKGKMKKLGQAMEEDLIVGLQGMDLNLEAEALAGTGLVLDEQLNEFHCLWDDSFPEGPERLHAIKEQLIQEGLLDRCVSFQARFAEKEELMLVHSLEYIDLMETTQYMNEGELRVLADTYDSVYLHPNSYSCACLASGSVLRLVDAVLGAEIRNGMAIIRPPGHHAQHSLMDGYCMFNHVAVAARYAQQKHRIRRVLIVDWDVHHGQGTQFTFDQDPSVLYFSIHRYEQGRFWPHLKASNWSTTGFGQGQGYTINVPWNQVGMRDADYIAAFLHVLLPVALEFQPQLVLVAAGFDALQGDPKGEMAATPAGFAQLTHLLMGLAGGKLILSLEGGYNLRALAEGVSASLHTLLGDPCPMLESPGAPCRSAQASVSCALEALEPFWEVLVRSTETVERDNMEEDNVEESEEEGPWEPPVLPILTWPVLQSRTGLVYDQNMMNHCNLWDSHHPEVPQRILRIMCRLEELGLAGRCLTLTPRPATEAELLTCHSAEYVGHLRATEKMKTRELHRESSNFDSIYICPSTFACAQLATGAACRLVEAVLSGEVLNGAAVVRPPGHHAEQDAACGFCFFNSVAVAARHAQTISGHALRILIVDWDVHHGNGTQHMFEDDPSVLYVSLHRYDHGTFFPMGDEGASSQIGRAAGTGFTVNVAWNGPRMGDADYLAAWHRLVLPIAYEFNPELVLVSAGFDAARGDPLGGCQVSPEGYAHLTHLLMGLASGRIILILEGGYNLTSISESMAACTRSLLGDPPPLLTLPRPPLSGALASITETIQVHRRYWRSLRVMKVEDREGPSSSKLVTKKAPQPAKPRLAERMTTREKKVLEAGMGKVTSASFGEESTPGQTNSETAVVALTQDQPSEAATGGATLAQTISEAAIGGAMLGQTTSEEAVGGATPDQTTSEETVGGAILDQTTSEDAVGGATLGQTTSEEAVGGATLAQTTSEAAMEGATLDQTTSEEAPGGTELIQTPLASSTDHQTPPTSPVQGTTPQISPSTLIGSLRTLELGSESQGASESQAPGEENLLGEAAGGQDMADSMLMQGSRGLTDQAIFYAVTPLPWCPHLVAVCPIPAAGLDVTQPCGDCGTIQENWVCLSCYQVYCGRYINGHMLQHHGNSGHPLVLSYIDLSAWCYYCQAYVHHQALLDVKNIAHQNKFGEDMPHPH
The assay can be described thus: Inhibition of HDAC6 in human RPMI8226 cells assessed as increase in acetylated tubulin level by immunoblot analysis relative to control. The assay is classed as cell-based. The method, boiled down: (§2)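 Multiple myeloma cells harvested in Tris-HCl lysis buffer (pH 7.4) with protease and phosphatase inhibitors, then centrifuged 17,000 g for 30 min at 4 °C. Lysates immunoblotted with specific antibodies for acetylated α-tubulin. Signal detected by ECL on film.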
For orientation: In western blotting, separated proteins are transferred to a membrane and probed.

For a further assay, the system named is NCI-H929. The assay can be described thus: Antiproliferative activity against human NCI-H929 cells after 48 hrs by SRB assay. In kind it is functional. The conditions noted are these: NCI-H929, 48 h. The method, boiled down: as §1
Background: The SRB assay estimates cell density from bound dye.

The target in assay [2] is T2, Protein deacetylase HDAC6 (Homo sapiens). In words: Inhibition of HDAC6 in human NCI-H929 cells assessed as increase in acetylated tubulin level by immunoblot analysis relative to control. The assay is classed as cell-based. The method, boiled down: as §2
The target of the next assay is T3, Histone deacetylase 11 (Homo sapiens, UniProt Q96DB2).
T3 sequence (Q96DB2 whole entry): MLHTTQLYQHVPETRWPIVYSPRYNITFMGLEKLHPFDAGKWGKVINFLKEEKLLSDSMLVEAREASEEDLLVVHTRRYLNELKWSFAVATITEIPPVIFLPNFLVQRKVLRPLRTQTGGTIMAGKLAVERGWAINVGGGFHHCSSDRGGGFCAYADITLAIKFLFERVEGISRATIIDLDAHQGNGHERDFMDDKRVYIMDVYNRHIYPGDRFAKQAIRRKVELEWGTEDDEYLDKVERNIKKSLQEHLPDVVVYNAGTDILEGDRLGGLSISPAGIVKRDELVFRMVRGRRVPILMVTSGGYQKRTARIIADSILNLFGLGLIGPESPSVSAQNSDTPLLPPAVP
In words: Inhibition of recombinant human N-terminal Strep2-tagged HDAC11 (1 to 347 residues) expressed in baculovirus infected insect cells using Boc-Lys(TFA)-AMC as substrate after 60 mins by fluorescence assay.

The target in assay [3] is T4, Protein deacetylase HDAC6 (Homo sapiens, UniProt Q9UBN7).
T4 sequence (Q9UBN7 whole entry): T2 sequence (whole entry)
In words: Inhibition of full length recombinant human N-terminal GST-tagged HDAC6 expressed in baculovirus infected insect cells using RHK-K(Ac)-AMC as substrate after 90 mins by fluorescence assay.

Assay [4] deals with T2, Protein deacetylase HDAC6 (Homo sapiens). The assay can be described thus: Inhibition of HDAC6 in human U266 cells assessed as increase in acetylated tubulin level by immunoblot analysis relative to control. In kind it is cell-based. Put shortly: as §2
The target in a further assay is Histone deacetylase 9 (Homo sapiens, UniProt Q9UKV0). The assay can be described thus: Inhibition of HDAC9 (unknown origin).
Chain of Histone deacetylase 9 (Q9UKV0 whole entry): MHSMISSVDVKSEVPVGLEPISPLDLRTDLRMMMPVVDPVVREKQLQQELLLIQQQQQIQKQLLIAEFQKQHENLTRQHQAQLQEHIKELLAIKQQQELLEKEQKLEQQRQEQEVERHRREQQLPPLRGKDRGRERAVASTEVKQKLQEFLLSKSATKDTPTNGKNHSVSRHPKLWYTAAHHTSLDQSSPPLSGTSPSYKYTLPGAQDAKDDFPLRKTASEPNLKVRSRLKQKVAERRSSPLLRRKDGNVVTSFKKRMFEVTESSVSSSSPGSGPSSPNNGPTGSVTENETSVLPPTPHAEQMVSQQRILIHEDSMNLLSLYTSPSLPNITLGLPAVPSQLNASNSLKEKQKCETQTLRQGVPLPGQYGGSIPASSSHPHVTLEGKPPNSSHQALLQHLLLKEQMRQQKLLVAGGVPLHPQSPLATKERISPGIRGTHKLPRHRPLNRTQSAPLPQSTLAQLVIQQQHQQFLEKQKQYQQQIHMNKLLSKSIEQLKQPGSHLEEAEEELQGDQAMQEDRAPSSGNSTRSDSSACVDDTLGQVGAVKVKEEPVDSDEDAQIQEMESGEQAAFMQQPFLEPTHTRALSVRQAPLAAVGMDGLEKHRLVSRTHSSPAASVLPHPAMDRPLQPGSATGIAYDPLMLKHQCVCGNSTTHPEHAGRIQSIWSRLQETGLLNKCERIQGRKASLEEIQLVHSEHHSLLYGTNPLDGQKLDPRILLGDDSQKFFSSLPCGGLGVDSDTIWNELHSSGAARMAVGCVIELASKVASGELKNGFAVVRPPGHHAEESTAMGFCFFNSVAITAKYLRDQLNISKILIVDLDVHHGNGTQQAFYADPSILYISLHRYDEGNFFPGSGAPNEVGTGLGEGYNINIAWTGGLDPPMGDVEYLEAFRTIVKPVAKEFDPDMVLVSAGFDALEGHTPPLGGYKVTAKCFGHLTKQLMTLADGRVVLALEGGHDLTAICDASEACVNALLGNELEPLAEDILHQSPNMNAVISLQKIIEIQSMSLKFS

As for `O=C(NO)c1ccc(CNc2cccc3cccnc23)cc1`, the values for the GI50 in the assay with RPMI-8226 and in the assay with NCI-H929 were 7490 nM and 9140 nM, respectively. In addition, the IC50 at Histone deacetylase 1 came out at 9550 nM; on Histone deacetylase 8, 1190 nM; on Histone deacetylase 11 it was 376 nM; in [3] it was 0.291 nM; on Histone deacetylase 9, 1530 nM. Also, the inhibition result in assay [1], in assay [2] and in assay [4] was “Dose-dependent effect” each time.

As to `O=C(NO)c1ccc(CNc2cccc3ncccc23)cc1`, the values for the GI50 with RPMI-8226 and in the assay with NCI-H929 were 11000 nM and 6200 nM, respectively. Also, the IC50 on Histone deacetylase 1 is 7050 nM; on Histone deacetylase 8, 636 nM; at Histone deacetylase 11, 1000 nM; in assay [3], 0.795 nM; at Histone deacetylase 9, 1920 nM. Moreover, the inhibition entry in [1], in assay [2] and in assay [4] was “Dose-dependent effect” in each case.
